# From PubChem BioAssay
# An excerpt weighted towards active compounds, which were near 5.1% of everything screened.
# ERa coact inh = ERα–SRC-1 coactivator interaction inhibitors, primary screen, biochemical, TR-FRET, ERα LBD, estradiol-bound; AID 629, 2007; inhibition, % at 25.6 µM; 1.7% of 86,000 active; Estrogen receptor (Homo sapiens), P03372; TR-FRET ER-alpha LBD / SRC-1 peptide; in the data active means inhibition above about 50%;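 further: 0% = receptor plus peptide control and 100% = peptide only without receptor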
# ERb SRC1 inh = inhibitors of ERβ-SRC1 coactivator interaction, primary screen, biochemical, TR-FRET, ERβ LBD, SRC-1 peptide | TR-FRET ER-beta LBD / SRC1-Cy5 peptide binding; receptor agonist-loaded with 1 µM estradiol | AID 633, 2007 | Estrogen receptor beta (Homo sapiens), Q92731 | inhibition, % at 25.6 µM | 1.3% of 86,000 active;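 active means compounds whose percent inhibition of the receptor-coactivator binding signal exceeds about 50% in the single-dose screen, limit read from the data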;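 further: 0% = receptor plus peptide wells without compound and 100% = peptide-only wells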
# BAP1 inh = inhibitors of BAP1 deubiquitinase, primary screen, biochemical, Ub-AMC fluorescence, kinetic. 0.48% of 72,000 active. recombinant BAP1, Ub-AMC hydrolysis fluorescence kinetic; active compounds read low. AID 436, 2006. calls only at 20 µM. Ubiquitin carboxyl-terminal hydrolase BAP1 (Homo sapiens), Q92560;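 active means activity remaining at or below 50% of control, provided the compound also passes the data quality filters; inactive means the rest, including low values that fail the filters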;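 further: 100% = DMSO wells rate and 0% = substrate alone blank rate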
# RORa activator = activators of orphan receptor RORA, primary screen, cell-based, luminescence. CHO-K1 Gal4-RORA LBD luciferase reporter; percent increase over mock-subtracted basal signal. activation, % at 10 µM. 1.5% of 65,000 active;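 active means activation above the mean of all tested compounds plus 3 SD, cut at about 49% in these data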;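 further: 0% = DMSO-treated RORA cells and 100% = added signal equal to DMSO minus mock-transfected cells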
# SF1 activator = activators of human SF-1, primary screen, cell-based, CHO-K1, Gal4-SF-1 LBD, luciferase luminescence | activation, % at 10 µM | 1.9% of 65,000 active | CHO-K1 Gal4-SF-1 LBD luciferase reporter; % increase over DMSO SF-1-specific signal | Steroidogenic factor 1 (Homo sapiens), Q13285;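 active means activation above the mean activation of all tested compounds plus 3 SD, cut at about 50% in these data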
# Target sequence (Q13285 whole entry, looked up, the tested form may be a part): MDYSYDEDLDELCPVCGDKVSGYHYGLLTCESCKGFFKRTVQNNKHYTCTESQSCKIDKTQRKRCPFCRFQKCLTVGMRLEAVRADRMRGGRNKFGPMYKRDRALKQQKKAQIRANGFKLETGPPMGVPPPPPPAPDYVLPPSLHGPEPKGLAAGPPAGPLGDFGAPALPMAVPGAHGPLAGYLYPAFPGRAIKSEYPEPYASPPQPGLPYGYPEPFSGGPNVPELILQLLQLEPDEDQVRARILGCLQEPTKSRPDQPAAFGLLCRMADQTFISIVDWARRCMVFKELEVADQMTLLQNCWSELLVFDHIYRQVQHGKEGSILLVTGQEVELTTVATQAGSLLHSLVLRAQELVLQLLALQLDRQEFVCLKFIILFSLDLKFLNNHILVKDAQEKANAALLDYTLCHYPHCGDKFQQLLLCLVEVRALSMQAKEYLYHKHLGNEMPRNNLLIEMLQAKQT
#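 Assay system: CHO-K1 cells co-transfected with Gal4 DBD–human SF-1 LBD, 5xGal4 luciferase reporter / Input: 4,000 cells per well / Incubation: 20 h compound exposure at 37 °C after 1 h cell settling / Detection: SteadyLite luciferase luminescence / Control set: DMSO negative control and −SF1 background wells / Replication: one test per compound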
# ERa SRC1 pot = enhancers of ERα–SRC-1 coactivator binding, primary screen, biochemical, TR-FRET, ERα LBD, low estradiol; Estrogen receptor (Homo sapiens), P03372; TR-FRET ERalpha-LBD/SRC-Cy5 coactivator binding, 2 h; 100 = basal binding, no effect; coactivator binding (% of control), % at 25.6 µM; 1.3% of 86,000 active; AID 639, 2007; in the data active means activity above about 200%;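 further: binding measured in presence of low estradiol as agonist stimulus; 0% = peptide alone without receptor and 100% = receptor with peptide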
# An asterisk follows results filed as active; i = inactive; / = no result shown; [ ] = dose if it differs, or a comment.
SMILES,ERa coact inh,ERb SRC1 inh,BAP1 inh,RORa activator,SF1 activator,ERa SRC1 pot
Cc1ccc(-c2csc(NC(=O)c3ccc(S(=O)(=O)N(C)C)cc3)n2)cc1,/,/,i,/,/,/
CC(=O)Nc1ccc(OC(=O)CC2SC(=O)NC2=O)cc1 (configuration not stated),40.7,56.3*,i,-1.9,0.6,70.1
CCOc1ccc(Nc2cc(=O)oc3ccccc23)cc1,-5.4,10.8,/,/,/,255.5*
O=C1NC(c2cccc3ccccc23)Nc2sc3c(c21)CCCC3 (configuration not stated),/,/,i,/,/,/
O=C(Nc1cccc(-c2nnc(-c3ccccc3)o2)c1)C1CCCCC1,7.6,9.0,i,49.3*,53.2*,208.0*[fluorescence artefact?]
CC(C)=C(C#N)c1nc2ccccc2s1,/,/,i,11.4,-2.8,/
CC1=C(SCCC#N)S/C(=C2\SC(C)=C(SCCC#N)S2)S1,80.5*,53.4*,/,-7.5,-3.0,43.3
COc1ccc2nc(NC(=O)c3cnccn3)sc2c1,75.1*[fluorescence artefact?],49.9,i,18.6,-4.2,46.1
CCOc1nc(-c2ccc(OC)cc2)ccc1-c1noc(-c2ccncc2)n1,76.2*,37.6,i,3.6,-19.3,138.4
CN1C(=O)c2ccccc2C(C(=O)NCC2CCCO2)C1c1c[nH]c2ccccc12 (configuration not stated),-6.2,80.9*[fluorescence artefact?],i,0.7,6.3,96.8
Cc1nc2c(sc3nc4c(cc32)COC(C)(C)C4)c(=O)n1CC(=O)NCc1ccco1,13.1,24.1,/,101.0*,133.7*,77.9
Cc1[nH]c2c(Br)cccc2c1[C@H]1[C@@H](CC#N)C1(C)C,-3.0,21.2,/,/,/,108.6
OC(CN1CCN(c2ccc(Cl)cc2)CC1)Cn1c2ccccc2c2ccccc21 (configuration not stated),/,/,i,/,/,/
Cc1cc(C)cc(OCC(=O)Nc2ccc(N3CCCC3)cc2)c1,97.3*[fluorescence artefact?],71.0*,i,-6.9,-8.5,2.6
CC1(C)Cc2c(sc(NC(=O)c3ccco3)c2C(=O)O)CO1,-4.5,2.2,/,/,/,94.0
O=C(NCc1ccco1)c1cccn2c(=O)c3cc4ccccc4cc3nc12,61.4*[fluorescence artefact?],48.4,/,/,/,137.8
CCCCOC(=O)C1=C(C)NC(=O)NC1c1ccc(OC)c(OC)c1 (configuration not stated),/,/,i,/,/,/
Cc1cccc(-n2ncc3c(NCCN4CCOCC4)ncnc32)c1,-2.2,-7.8,i,1.8,30.6,120.2
O=C(Nc1nc(-c2ccc(F)cc2)cs1)c1cccc([N+](=O)[O-])c1,/,/,i,/,/,/
COc1ccc(C(=O)Nc2cccc(NC(=O)c3cccc(Cl)c3)c2)cc1OC,/,/,i,/,/,/
Cc1nc(CSc2nc3[nH]ncc3c(=O)n2-c2ccccc2)cs1,1.3,15.0,i,15.1,19.8,87.4
CCCCN1CC(O)=C(c2nc3ccccc3s2)C1=N,-8.5,2.1,i,30.2,73.7*,93.9
CCc1ccc(-c2ccc(C(=O)Oc3ccccc3)cc2)nc1,/,/,i,/,/,/
COCCn1c(N)c(S(=O)(=O)c2cccs2)c2nc3ccccc3nc21,-4.8,8.9,/,-34.8,3.1,126.1
Cc1ccc(-n2c(SCc3cc(=O)n4ccsc4n3)nnc2-c2cccnc2)c(C)c1,75.2*[fluorescence artefact?],62.3*,i,6.2,8.2,120.3
O=C(Oc1ccc2c(=O)c(Oc3ccccc3Br)c(C(F)(F)F)oc2c1)c1ccco1,/,/,i,/,/,/
Cc1csc(NC(=O)c2ccco2)n1,/,/,i,32.4,15.8,/
c1ccc(OCCOc2ncnc3sccc23)cc1,-5.8,3.8,i,38.8,52.6*,110.1
